For data set [1], the target named is T1, Amine oxidase [flavin-containing] B (Homo sapiens, UniProt P27338).
T1 sequence (P27338 whole entry): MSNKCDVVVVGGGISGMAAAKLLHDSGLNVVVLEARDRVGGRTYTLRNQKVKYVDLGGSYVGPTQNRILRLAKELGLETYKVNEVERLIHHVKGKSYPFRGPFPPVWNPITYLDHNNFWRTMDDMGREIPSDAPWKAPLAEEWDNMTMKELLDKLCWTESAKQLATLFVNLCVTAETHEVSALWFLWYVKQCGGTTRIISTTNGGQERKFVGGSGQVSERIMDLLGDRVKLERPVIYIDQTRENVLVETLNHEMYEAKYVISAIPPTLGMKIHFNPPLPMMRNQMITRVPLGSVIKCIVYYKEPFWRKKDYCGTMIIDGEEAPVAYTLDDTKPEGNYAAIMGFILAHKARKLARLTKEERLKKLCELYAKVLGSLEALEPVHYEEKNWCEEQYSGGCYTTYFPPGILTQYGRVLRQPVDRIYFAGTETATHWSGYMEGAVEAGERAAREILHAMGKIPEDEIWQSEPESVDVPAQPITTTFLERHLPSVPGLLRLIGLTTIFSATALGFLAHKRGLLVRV
Description: Inactivation of human […] assessed as half time at 0.8 mM. The conditions noted are these: 800 µM.

For data set [2], the species on record is Papio hamadryas. Description: Inhibition of MAO-B in baboon liver microsome assessed as MMDP+ formation at 13 uM after 180 mins relative to control; values are per cent of control. In general terms: Liver microsomes are a subcellular fraction often used to study metabolism.
Data set [3] in a line: Stability in pH 7.4 sodium phosphate buffer assessed as hydrolysis at 100 uM after 30 mins. Type of data set: physicochemical. The conditions noted are these: read-out: Activity. The method, boiled down: (§1)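 Compound (100 µM, or 10 µM where stated) in 100 mM sodium phosphate buffer, pH 6.4–8.0, with 4% DMSO, held at 37 °C in quartz cuvettes. UV–vis spectra (230–500 nm) recorded at intervals. Remaining compound was calculated from the loss of absorbance at its longest-wavelength maximum (337–354 nm) using its molar absorptivity; hydrolysis is expressed as percent.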

Data set [4] is filed under the species Papio hamadryas. Description: Inhibition of MAO-B in baboon liver microsome assessed as MMDP+ formation at 13 uM after 120 mins relative to control; values are per cent of control.
The species entered for data set [5] is Papio hamadryas. In words: Inhibition of MAO-B in baboon liver microsome assessed as MMDP+ formation at 13 uM after 30 mins relative to control; values are per cent of control.
Data set [6] is filed under the species Papio hamadryas. In words: Inhibition of MAO-B in baboon liver microsome assessed as MMDP+ formation at 13 uM after 60 mins relative to control; values are per cent of control.
Data set [7] is described as follows: Inhibition of MAO-B in baboon liver microsome assessed as MMDP+ formation. Type of data set: microsomes, Papio hamadryas. In a few lines:
(§2)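 Baboon liver mitochondrial fraction (0.15 mg protein/mL) as MAO-B source; substrate MMTP 30–120 µM with varied inhibitor concentrations, 4% DMSO cosolvent. Incubation at 37 °C for 10 min, stopped with perchloric acid, centrifuged; MMDP⁺ read at 420 nm (ε 25,000 M⁻¹). Ki from the x-intercept of a replot of Lineweaver–Burk slopes versus inhibitor concentration; single determination, replot R² ≥0.99.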

For data set [8], the species on record is Papio hamadryas. Description: Inhibition of MAO-B in baboon liver microsome assessed as MMDP+ formation at 13 uM after 240 mins relative to control; values are per cent of control.
Data set [9] is filed under the species Papio hamadryas. Description: Competitive inhibition of MAO-B in baboon liver microsome by Lineweaver-Burke plot. Type of data set: microsomes. In a few lines: as §2
Data set [10] can be described thus: Stability in pH 6.4 to 8 phosphate buffer at 100 uM up to 360 mins. Type of data set: physicochemical. The conditions noted are these: pH 6.4, 6 h. In a few lines:
as §1

Data set [11] is described as follows: Stability in pH 7 sodium phosphate buffer assessed as hydrolysis at 100 uM at 360 mins. Type of data set: physicochemical. The conditions noted are these: read-out: Activity. The method, boiled down:
as §1

The nature of data set [12]: Stability in pH 8 sodium phosphate buffer assessed as hydrolysis at 100 uM at 360 mins. Type of data set: physicochemical. The conditions noted are these: read-out: Activity. The method, boiled down:
as §1

Data set [13] is described as follows: Stability in pH 7.4 sodium phosphate buffer assessed as hydrolysis at 100 uM at 360 mins. Type of data set: physicochemical. The conditions noted are these: read-out: Activity. In a few lines: as §1
The species entered for data set [14] is Papio hamadryas. Description: Inhibition of MAO-B in baboon liver microsome assessed as MMDP+ formation at 14 uM up to 60 mins. Type of data set: microsomes. In a few lines:
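Baboon liver mitochondria (0.3 mg protein/mL) preincubated with inhibitor (14 µM) in 100 mM sodium phosphate pH 7.4 at 37 °C for 0, 15, 30 or 60 min. Then diluted to 0.15 mg protein/mL (inhibitor 7 µM final) with MMTP 90 µM and incubated 15 min at 37 °C. Perchloric acid stop, MMDP⁺ read at 420 nm; triplicate, mean ± SEM.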

The nature of data set [15]: Stability in pH 6.4 to 8 phosphate buffer at 100 uM. Type of data set: physicochemical. The conditions noted are these: pH 6.4, 100 µM. The method, boiled down: as §1
Data set [16] in a line: Stability in pH 7.4 sodium phosphate buffer assessed as hydrolysis at 10 uM after 30 mins. Type of data set: physicochemical. The conditions noted are these: read-out: Activity. In a few lines:
as §1

Structures are written as SMILES. pKi: −log10 of the molar value. Calls of active or inactive are those of the source. The calls are words filed in the database; no cut-off is given here.

Consider `CCN1C(=O)C=CC1=O` [N-ETHYLMALEIMIDE], for which the Time in data set [1] worked out at 8 h.

For the compound `CN1C(=O)C=C(c2cccc(Cl)c2)C1=O`, the residual activity (commonly the share of the control activity or signal that is left under treatment) is 80% in data set [2]; 68% in data set [4]; 52% in [5]; 66% in [6]; 84% in [8]. Further, in data set [3], the degraded at 0.5 h, 100 µM came to 40%. For the same compound, the pKi (as a rule, −log10 of the Ki, conventionally taken in molar units) in data set [7] was 5.18. For the same compound, the result in [9] was Active.

Take `CN1C(=O)C=C(c2cccc(C(F)(F)F)c2)C1=O`: the degraded at 0.5 h, 100 µM in [3] worked out at 40%. In data set [7], the pKi was 4.96.

In the case of `CN1C(=O)C=C(c2cccc(F)c2)C1=O`, the degraded at 0.5 h, 100 µM in [3] came out at 40%. Further, the negative-log Ki (pKi) in [7] is 5.24.

With `COc1cccc(C2=CC(=O)N(C)C2=O)c1`, the degraded at 0.5 h, 100 µM in data set [3] came out at 40%. The negative logarithm of the Ki (pKi) in [7] is 5.07.

With `CN1C(=O)C=C(c2cccc(Br)c2)C1=O`, in data set [3], the degraded at 0.5 h, 100 µM turned out to be 40%. For the same compound, the negative logarithm of the Ki (pKi) in [7] is 5.16.

Take `Cc1cccc(C2=CC(=O)N(C)C2=O)c1`: the degraded at 0.5 h, 100 µM in data set [3] is 40%. The pKi in [7] was 5.07.

As to `CN1C(=O)C=C(c2ccccc2)C1=O`, the Activity entry in data set [10] and in data set [15] was “Stable” each time. The degraded at 6 h, 100 µM in data set [11] was 13%; in data set [12], 73.8%; in data set [13] it was 31.4%. Also, the degraded at 0.5 h, 100 µM in data set [3] is 2.8%. The outcome in data set [14] was inactive. In [7], the pKi is 5.46. Moreover, the degraded at 0.5 h, 10 µM in data set [16] was found to be 1%.

(Values after ChEMBL document CHEMBL1153437, “Inhibition of monoamine oxidase B by N-methyl-2-phenylmaleimides” (Bioorg Med Chem, 2009).)
